These results are taken from ChEMBL document CHEMBL1122986, “Aldosterone antagonists. 1. Synthesis and activities of 6 beta,7 beta:15 beta,16 beta-dimethylene steroidal spirolactones” (J Med Chem, 1985).

Assay [1] has as its target T1, Androgen receptor (Rattus norvegicus) (UniProt P15207).
T1 sequence (whole entry): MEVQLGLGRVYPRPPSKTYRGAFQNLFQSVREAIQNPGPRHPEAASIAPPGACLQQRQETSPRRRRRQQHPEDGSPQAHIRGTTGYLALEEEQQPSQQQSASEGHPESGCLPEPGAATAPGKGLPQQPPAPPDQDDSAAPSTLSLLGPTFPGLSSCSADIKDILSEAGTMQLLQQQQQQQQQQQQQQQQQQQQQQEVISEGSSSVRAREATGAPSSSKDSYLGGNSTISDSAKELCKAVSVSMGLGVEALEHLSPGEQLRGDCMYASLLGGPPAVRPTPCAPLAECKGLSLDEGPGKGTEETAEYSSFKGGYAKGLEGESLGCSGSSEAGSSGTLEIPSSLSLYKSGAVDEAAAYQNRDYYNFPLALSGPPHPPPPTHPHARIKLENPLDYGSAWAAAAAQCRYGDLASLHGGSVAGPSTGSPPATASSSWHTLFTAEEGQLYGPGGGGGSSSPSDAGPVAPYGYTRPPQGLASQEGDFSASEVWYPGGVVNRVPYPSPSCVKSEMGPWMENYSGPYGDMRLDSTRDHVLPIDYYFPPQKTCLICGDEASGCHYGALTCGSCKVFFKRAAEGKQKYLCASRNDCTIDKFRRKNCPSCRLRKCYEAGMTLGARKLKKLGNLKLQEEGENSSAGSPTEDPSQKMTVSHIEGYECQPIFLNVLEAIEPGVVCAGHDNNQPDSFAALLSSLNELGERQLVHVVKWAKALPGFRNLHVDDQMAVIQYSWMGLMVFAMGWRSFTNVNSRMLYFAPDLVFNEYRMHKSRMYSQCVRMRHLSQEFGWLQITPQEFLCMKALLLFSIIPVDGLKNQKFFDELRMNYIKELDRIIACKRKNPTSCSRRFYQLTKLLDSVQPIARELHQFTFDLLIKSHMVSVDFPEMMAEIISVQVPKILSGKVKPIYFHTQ

The target of assay [2] is T2, Progesterone receptor (Oryctolagus cuniculus) (UniProt P06186).
T2 sequence (whole entry): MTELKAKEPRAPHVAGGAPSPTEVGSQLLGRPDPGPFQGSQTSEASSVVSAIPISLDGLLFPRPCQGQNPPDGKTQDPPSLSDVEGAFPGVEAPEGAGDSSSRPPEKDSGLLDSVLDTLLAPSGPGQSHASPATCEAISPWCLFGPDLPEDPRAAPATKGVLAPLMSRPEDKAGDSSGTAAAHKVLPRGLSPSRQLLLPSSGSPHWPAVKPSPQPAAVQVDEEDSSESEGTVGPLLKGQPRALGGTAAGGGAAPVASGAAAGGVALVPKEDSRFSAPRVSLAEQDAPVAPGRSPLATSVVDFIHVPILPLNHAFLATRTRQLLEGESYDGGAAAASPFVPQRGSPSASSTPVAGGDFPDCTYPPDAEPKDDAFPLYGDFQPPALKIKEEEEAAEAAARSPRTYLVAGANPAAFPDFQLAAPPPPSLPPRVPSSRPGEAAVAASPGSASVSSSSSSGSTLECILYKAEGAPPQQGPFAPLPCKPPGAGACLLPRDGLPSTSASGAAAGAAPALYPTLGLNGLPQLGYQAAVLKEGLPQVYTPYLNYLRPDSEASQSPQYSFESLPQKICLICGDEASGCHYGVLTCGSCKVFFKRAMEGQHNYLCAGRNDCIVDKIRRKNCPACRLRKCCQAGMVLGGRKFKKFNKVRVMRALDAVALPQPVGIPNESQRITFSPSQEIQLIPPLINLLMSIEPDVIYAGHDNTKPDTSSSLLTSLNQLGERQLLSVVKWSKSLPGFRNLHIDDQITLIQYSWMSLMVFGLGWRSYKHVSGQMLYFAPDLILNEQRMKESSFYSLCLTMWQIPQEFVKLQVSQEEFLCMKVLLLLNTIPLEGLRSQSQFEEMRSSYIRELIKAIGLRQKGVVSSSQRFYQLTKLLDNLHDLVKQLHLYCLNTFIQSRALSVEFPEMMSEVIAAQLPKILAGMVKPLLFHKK
Description: Binding affinity for rat progesterone receptor compared to progesterone.

For assay [3], the target named is T3, Mineralocorticoid receptor (Rattus norvegicus) (UniProt P22199).
T3 sequence (whole entry): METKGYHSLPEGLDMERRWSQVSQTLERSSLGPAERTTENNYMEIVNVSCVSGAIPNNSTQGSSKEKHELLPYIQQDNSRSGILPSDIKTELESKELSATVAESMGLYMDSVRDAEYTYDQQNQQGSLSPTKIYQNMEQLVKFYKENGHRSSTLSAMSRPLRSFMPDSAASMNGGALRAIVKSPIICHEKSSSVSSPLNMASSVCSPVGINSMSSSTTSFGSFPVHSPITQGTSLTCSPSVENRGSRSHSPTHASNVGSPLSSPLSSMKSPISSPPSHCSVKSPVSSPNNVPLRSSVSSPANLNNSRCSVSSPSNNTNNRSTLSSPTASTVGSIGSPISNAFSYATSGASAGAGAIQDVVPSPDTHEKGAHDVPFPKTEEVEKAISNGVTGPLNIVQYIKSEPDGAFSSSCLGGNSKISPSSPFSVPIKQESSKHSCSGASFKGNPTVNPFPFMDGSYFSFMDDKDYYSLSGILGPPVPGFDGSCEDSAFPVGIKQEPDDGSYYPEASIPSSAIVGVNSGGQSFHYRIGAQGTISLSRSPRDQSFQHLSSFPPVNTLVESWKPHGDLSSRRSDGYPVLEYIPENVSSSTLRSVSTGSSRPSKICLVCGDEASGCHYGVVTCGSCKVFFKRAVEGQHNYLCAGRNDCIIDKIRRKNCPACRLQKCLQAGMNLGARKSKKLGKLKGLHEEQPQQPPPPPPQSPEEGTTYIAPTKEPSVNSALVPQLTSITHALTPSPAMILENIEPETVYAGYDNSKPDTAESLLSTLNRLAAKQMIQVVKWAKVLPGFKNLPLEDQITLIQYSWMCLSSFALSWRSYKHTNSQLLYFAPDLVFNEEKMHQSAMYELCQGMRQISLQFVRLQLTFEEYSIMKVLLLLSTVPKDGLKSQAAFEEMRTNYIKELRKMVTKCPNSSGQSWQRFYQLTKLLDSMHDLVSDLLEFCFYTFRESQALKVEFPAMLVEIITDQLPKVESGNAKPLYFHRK
Description: Relative potency as antialdosterone activity compared to spironolactone 1 hr after oral administration. It counts as functional, organism-based. The essentials: (§1)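 Adrenalectomized Wistar rats (140–160 g) were maintained on fluocortolone caproate 1 mg/kg on the day of surgery and fluocortolone 10 mg/kg sc one day before testing. Rats were infused with saline-glucose (0.05% NaCl, 5% glucose) containing aldosterone 50 μg/L at 3 mL/h. Compounds were given orally 1 h before infusion at 6.7, 13.4 and 26.8 mg/kg. Hourly urine Na and K were measured by flame photometry over 10–15 h.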

Assay [4] addresses T3, Mineralocorticoid receptor (Rattus norvegicus). Description: Relative potency as antialdosterone activity compared to spironolactone 1 hr after oral administration; No activity. It counts as functional, organism-based. Put shortly: as §1
Assay [5] addresses T1, Androgen receptor (Rattus norvegicus). Description: Binding affinity for rat androgen receptor compared to dihydrotestosterone; No affinity.
Assay [6] has as its target T2, Progesterone receptor (Oryctolagus cuniculus). Kind of assay: Binding affinity for rat progesterone receptor compared to progesterone; No affinity.
Assay [7] shares this target. Description: Progestational activity in rabbit at 30.0 mg/kg oral dose. It counts as functional, organism-based. Also noted: dose 30 mg/kg. Put shortly: (§2)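 Clauberg test in rabbits after oral administration, run by literature procedures. Doses are listed […], and the read-out is the McPhail index.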
For assay [8] the target is unchanged. Description: Progestational activity in rabbit at 1.0 mg/kg oral dose. It counts as functional, organism-based. Details: dose 1 mg/kg. Put shortly:
as §2

The target is the same in assay [9]. Description: Progestational activity in rabbit at 3.0 mg/kg oral dose. It counts as functional, organism-based. Details: dose 3 mg/kg. Put shortly:
as §2

The target is the same in assay [10]. Description: Progestational activity in rabbit at 0.3 mg/kg oral dose. It counts as functional, organism-based. Details: dose 0.3 mg/kg. Put shortly: as §2
Assay [11] addresses T3, Mineralocorticoid receptor (Rattus norvegicus). Description: Relative potency as antialdosterone activity compared to spironolactone 1 hr after oral administration; NA denotes no activity. It counts as functional, organism-based. Put shortly: as §1

The source made the active and inactive calls. The calls are words filed in the database; no cut-off is given here.

As to `CC12C(=CC(=O)[C@@H]3C[C@@H]31)C1CC1C1C2CCC2(C)C1C1CC1[C@@]21CCC(=O)O1` (some centres undefined), the Competition factor in assay [1] was 25; in assay [2] it was 2.1. Besides, the MRP in assay [3] is 520.

Take `CC12C=C(Cl)C(=O)C=C1C1CC1C1C2CCC2(C)C1C1CC1[C@@]21CCC(=O)O1` (some centres undefined): the Competition factor in assay [2] was 33. In addition, the MRP result in assay [4] is “inactive”.

For `C[C@@H]1CC2(C)C(=CC1=O)C1CC1C1C2CCC2(C)C1C1CC1[C@@]21CCC(=O)O1` (some centres undefined), the Competition factor entry in [5] was “inactive”. This molecule also yielded a Competition factor in assay [2] of 105. In assay [3], the MRP was under 100.

Turning to `C[C@H]1CC2(C)C(=CC1=O)C1CC1C1C2CCC2(C)C1C1CC1[C@@]21CCC(=O)O1` (some centres undefined), the Competition factor result in assay [5] was “inactive”. In [2], the Competition factor is 30. This molecule came in with an MRP in [3] of 100.

For `C[C@]12CCC(=O)C=C1[C@@H]1C[C@@H]1[C@H]1[C@@H]3[C@@H]4C[C@@H]4[C@@]4(CCC(=O)O4)[C@@]3(C)CC[C@@H]12`, the Competition factor in assay [2] was determined as 2.7. In assay [3], this molecule showed an MRP of 685.

Consider `CC(=O)S[C@H]1CC(=O)C=C2C3CC3C3C(CCC4(C)C3C3CC3[C@@]43CCC(=O)O3)C21C` (some centres undefined), for which the Competition factor entry in [6] is “inactive”. The molecule further gave an MRP in assay [3] of 100.

On to `CC12C(=CC(=O)C[C@@H]1S)C1CC1C1C2CCC2(C)C1C1CC1[C@@]21CCC(=O)O1` (some centres undefined), for which the Competition factor in [1] is 63; in assay [2] it was 5.8. For the same molecule, the MRP in [3] is over 100. The molecule also showed a McPhail index in assay [7] of 3.5.

`C=C1CC2(C)C(=CC1=O)C1CC1C1C2CCC2(C)C1C1CC1[C@@]21CCC(=O)O1` (some centres undefined): the Competition factor entry in assay [5] is “inactive”. The molecule further showed a Competition factor in assay [2] of 18. Moreover, the MRP result in [4] was “inactive”.

Consider `CC12C=CC(=O)C=C1C1CC1C1C2CCC2(C)C1C1CC1[C@@]21CCC(=O)O1` (some centres undefined), for which the values for the McPhail index in [8], in assay [9] and in [10] were 2.2, 2.7 and 1, respectively. For the same molecule, the Competition factor amounted to 150 in [1] and 6.5 in assay [2]. The molecule further returned an MRP in assay [3] of 745.

For the molecule `CC12C(=CC(=O)CC1O)C1CC1C1C2CCC2(C)C1C1CC1[C@@]21CCC(=O)O1` (some centres undefined), the Competition factor result in assay [5] was “inactive”. The Competition factor in assay [2] is 19. The molecule further yielded an MRP in [3] of 45.

Turning to `CC12CCC(=O)C(Cl)=C1C1CC1C1C2CCC2(C)C1C1CC1[C@@]21CCC(=O)O1` (some centres undefined), the MRP entry in assay [4] was “inactive”.

In assay [1], `C[C@H]1CC(=O)C=C2C3CC3C3C(CCC4(C)C3C3CC3[C@@]43CCC(=O)O3)C21C` (some centres undefined) yielded a Competition factor of 70. Also, the MRP in assay [3] stood at 100.

For the molecule `CS[C@H]1CC(=O)C=C2C3CC3C3C(CCC4(C)C3C3CC3[C@@]43CCC(=O)O3)C21C` (some centres undefined), the Competition factor entry in assay [6] and in [5] was “inactive” in each case. The MRP in assay [3] was 240. The molecule further displayed a McPhail index in assay [7] of 3.8.

For the molecule `CC12C(=CC(=O)C[C@@H]1C#N)C1CC1C1C2CCC2(C)C1C1CC1[C@@]21CCC(=O)O1` (some centres undefined), in assay [11], the MRP result is “inactive”.

As to `CC12CCC(=O)C=C1C1CC1C1C2[C@H](O)CC2(C)C1C1CC1[C@@]21CCC(=O)O1` (some centres undefined), the Competition factor entry in assay [5] is “inactive”. In assay [2], the Competition factor turned out to be 195. Moreover, the MRP result in [4] is “inactive”.

The molecule `CC(=O)S[C@@H]1CC2=CC(=O)CC[C@]2(C)[C@H]2CC[C@@]3(C)[C@@H](CC[C@@]34CCC(=O)O4)[C@H]12` gave a Competition factor in assay [2] of 21. The molecule also registered an MRP in assay [3] of 100.

As to `CC12CCC(=O)C=C1C1CC1C1C2CC(O)C2(C)C1C1CC1[C@@]21CCC(=O)O1` (some centres undefined), the Competition factor entry in assay [5] is “inactive”. Besides, the Competition factor in [2] was 25. Besides, in assay [4], the MRP entry is “inactive”.

`CC1=CC2(C)C(=CC1=O)C1CC1C1C2CCC2(C)C1C1CC1[C@@]21CCC(=O)O1` (some centres undefined) gave a Competition factor in assay [2] of 35. The MRP result in [4] is “inactive”.
